Assay outcomes (PubChem BioAssay)
hIAP act – human IAP activators, primary screen, biochemical, luminescence, uHTS; Intestinal-type alkaline phosphatase (Homo sapiens), P09923; purified human IAP, CDP-Star luminescence, 30 min; active compounds read high; 1 = vehicle-only enzyme, 0 = enzyme-free background; activation factor at 10 µM; hit rate 0.16% among 330,000; AID 2524, 2010;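 active = activation factor of the enzyme at least 2-fold when tested at 20 µM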
Target sequence (P09923 whole entry, looked up): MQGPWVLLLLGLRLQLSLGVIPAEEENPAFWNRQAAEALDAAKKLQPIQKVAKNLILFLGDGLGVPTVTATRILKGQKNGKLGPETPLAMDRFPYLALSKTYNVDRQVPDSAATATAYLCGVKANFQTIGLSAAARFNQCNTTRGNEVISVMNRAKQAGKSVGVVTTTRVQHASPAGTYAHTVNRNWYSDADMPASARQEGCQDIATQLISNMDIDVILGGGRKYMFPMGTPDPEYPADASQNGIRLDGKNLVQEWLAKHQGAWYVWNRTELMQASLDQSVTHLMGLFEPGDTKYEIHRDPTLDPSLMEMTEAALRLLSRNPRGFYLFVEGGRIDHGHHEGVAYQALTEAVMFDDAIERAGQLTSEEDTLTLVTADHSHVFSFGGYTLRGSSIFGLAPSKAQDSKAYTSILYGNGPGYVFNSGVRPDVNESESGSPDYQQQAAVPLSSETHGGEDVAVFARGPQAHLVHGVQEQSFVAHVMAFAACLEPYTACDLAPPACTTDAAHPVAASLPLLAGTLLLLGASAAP
bIAP act – bovine intestinal alkaline phosphatase activators, primary screen, biochemical, bovine IAP, CDP-star luminescence. purified bovine IAP, 30 min; active compounds read high; fold of DMSO-control signal, blank-subtracted. AID 1016, 2008. alkaline phosphatase, intestinal [Bos taurus]. activation factor at 20 µM. hit rate 0.17% among 200,000;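 active = activation factor of 2 or more at 20 µM, a signal rise over negative controls twice the positive control's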
hIAP block – human IAP inhibitors, primary screen, biochemical, luminescence, uHTS | Intestinal-type alkaline phosphatase (Homo sapiens), P09923 | hit rate 0.12% among 330,000 | inhibition, % at 10 µM | purified IAP, CDP-Star luminescence, 30 min;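 active = inhibition reaching a set limit with compound at 10 µM in the primary screen, cut at about 35% in these data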;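 also: plate controls were DMSO wells with enzyme for no effect and no-enzyme buffer wells for full effect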
mIAP activ – activators of mouse IAP, primary screen, biochemical, luminescence, uHTS; hit rate 0.24% among 330,000; activation factor at 10 µM; AID 2805, 2010; muIAP, CDP-Star luminescence, 30 min; active compounds read high; 1 = vehicle-only enzyme signal, 0 = enzyme-free wells; intestinal alkaline phosphatase [Mus musculus];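 active = activation factor of at least 2 at 20 µM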
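Assay system: mouse IAP enzyme; reagent: chemiluminescent substrate CDP-Star; dosing: test compounds delivered from DMSO solution; schedule: 30 min at room temperature; measured by: luminescence from enzymatic CDP-Star hydrolysis; controls: DMSO-only wells and no-enzyme negative control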
mIAP inh – inhibitors of mouse IAP, primary screen, biochemical, luminescence, uHTS | hit rate 0.2% among 330,000 | purified mouse IAP, CDP-Star luminescence, 30 min | inhibition, % at 10 µM | AID 2806, 2010;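 active = inhibition of at least 40% at 10 µM in the primary screen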;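 also: plate controls were DMSO with enzyme for no effect and no enzyme wells for full effect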
bIAP inhibitor – bovine intestinal alkaline phosphatase inhibitors, primary screen, selectivity assay for TNAP inhibitor project, biochemical, bovine IAP, CDP-star luminescence. purified bovine IAP, 30 min. inhibition, % at 20 µM. 190,000 tested, under 10 active;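 active = over 50% inhibition of intestinal alkaline phosphatase at 20 µM in the single-dose screen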
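Incubation: 30 min reaction at room temperature / Material: purified bovine intestinal alkaline phosphatase (IAP) enzyme / Input: enzyme at 1/65,000,000 dilution / Dosing: 20 µM single dose / Signal: CDP-star luminescence signal / Reagent: CDP-star chemiluminescent phosphatase substrate, 30 µM final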
hIAP act conf – human IAP activators, confirmation, biochemical, luminescence, single concentration, uHTS hits; shares compounds with hIAP act; purified IAP, CDP-Star luminescence, 30 min; active compounds read low; activation (%Activity, negative = activation), % at 8.3 µM; hit rate 10% among 880; AID 434926, 2010;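 active = at least twofold enzyme activation in any of six single-dose repeats, which the averaged readout prints as negative percent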
* = called active by the depositor; / = no result given; + = active, no number. Most compounds without a hit are left out; they make up all but 0.77% or so of the library.

SMILES	hIAP act	bIAP act	hIAP block	mIAP activ	mIAP inh	bIAP inhibitor	hIAP act conf
COc1cc2c(cc1OC)[C@H](C)N(C(=S)Nc1ccc(F)cc1)CC2	2.3*	/	-127	1	0	/	3
CCOC(=O)N1CCN(S(=O)(=O)c2ccc3c4c(cccc24)C(=O)N3)CC1	1.2	/	-21	0.99	1	/	/
NC(=O)c1c(NC(=O)c2ccc(F)cc2)sc2c1CCC2	0.63	/	37*	0.89	11	/	+
CC(C)NC(=O)/C(C#N)=C\c1ccc(N(C)C)o1	0.65	0.6	35*	0.85	15	40	4
Cc1cccn2c(=O)c3cc(C(=O)NC4CCCC4)c(=N)n(C4CCCCC4)c3nc12	0.64	/	36*	1.1	-8	/	-122*
O=C(Nc1ccc(F)cc1F)c1cc(-c2ccco2)nc2ccccc12	0.92	/	8	0.86	14	/	/
N#Cc1ccc(OCC(=O)NNC(=S)NC(=O)C2CC2)cc1	2.2*	/	-121	0.78	22	/	0
COc1ccc(CN(C)CC(=O)Nc2ccccc2C(=O)NC2CC2)cc1	0.95	/	5	1.1	-9	/	/
CCC1CCCCN1C1Sc2ccc(C(=O)OC)cc2NC1=O (configuration not stated)	2*	1.1	-100	1.1	-8	-9	-69*
Cc1ccc(S(=O)(=O)NCCC(=O)NNC(=O)COc2ccc(Br)cc2)cc1C	2.5*	/	-148	1.1	-6	/	41
O=C(NNC(=O)c1cc(Br)ccc1O)c1csc(N2CCOCC2)n1	2.4*	/	-143	0.77	23	/	7
CC(C)C(NC(=O)c1ccccc1F)C(=O)NCc1ccccc1 (configuration not stated)	1	/	-2	0.99	1	/	/
COc1ccc(C)cc1S(=O)(=O)N(CC(N)=O)Cc1ccccc1	1.1	0.9	-15	1.1	-5	8	/
Cc1ccc(S(=O)(=O)N(C)C)cc1NC(=O)Nc1ccccc1F	1.4	/	-43	1.6	-58	/	/
CC(C)(C)OC(=O)NCCCCCNC(=O)c1[nH]cnc1C(=O)Nc1ccon1	2*	/	-105	0.89	11	/	9
CC(=O)c1ccccc1C(=O)N1CCCC(C(=O)c2ccc(C(F)(F)F)cc2)C1 (configuration not stated)	1	/	-5	0.96	4	/	/
Cc1ccccc1S(=O)(=O)NNC(=O)C(=O)NNc1ccccn1	3.1*	1.5	-210	0.91	9	-49	1
O=S(=O)(O)c1cc(O)ccc1O	1.2	/	-23	0.74	26	/	/
CC1CCCN(S(=O)(=O)c2cc3c4c(c2)CCN4C(=O)CC3)C1 (configuration not stated)	1	/	-4	1	-2	/	/
O=C1c2ccccc2C(=O)c2c(O)c(O)cc(O)c21	0.81	/	19	0.79	22	/	/
COc1cccc(C2c3c(-c4cc(Cl)c(C)cc4O)n[nH]c3C(=O)N2Cc2cccnc2)c1 (configuration not stated)	2.4*	1.2	-137	1.2	-16	-15	-18
Nc1ccccc1-c1nnc(-c2ccc(-c3ccccc3)cc2)o1	2*	0.7	-100	1.1	-9	27	-46
O=C(CSc1nnc(COc2ccccc2Cl)o1)Nc1ccccc1	1	/	0	0.87	13	/	/
O=C(CCN1C(=O)/C(=C/c2ccccc2)SC1=S)NC1CCS(=O)(=O)C1 (configuration not stated)	1.3	/	-31	0.95	5	/	/
CCN(CC)CCN=C1CCCc2ccccc2N1	0.47	0.9	52*	0.95	5	10	-22
O=c1cc(-c2ccccc2)[nH]n1-c1nc2ccccc2[nH]1	2*	1.6	-102	0.91	9	-64	-58*
O=C(CSc1nnc(NC(=O)c2ccc(S(=O)(=O)N3CCOCC3)cc2)s1)Nc1ccccc1C(F)(F)F	0.13	1.1	87*	1	-4	-13	0
